From publication PMC9165588 (European journal of medicinal chemistry, 2022)
“Also recorded” adds a separate entry of the source. Where a name gives a salt, the structure may show the parent alone.

What was measured:
[1] = target: T1, binding between p300 HAT and histone H4 (Homo sapiens, UniProt Q09472); assay: ALPHA assay of p300 HAT-histone H4 peptide binding
T1 sequence (Q09472 1195-1673): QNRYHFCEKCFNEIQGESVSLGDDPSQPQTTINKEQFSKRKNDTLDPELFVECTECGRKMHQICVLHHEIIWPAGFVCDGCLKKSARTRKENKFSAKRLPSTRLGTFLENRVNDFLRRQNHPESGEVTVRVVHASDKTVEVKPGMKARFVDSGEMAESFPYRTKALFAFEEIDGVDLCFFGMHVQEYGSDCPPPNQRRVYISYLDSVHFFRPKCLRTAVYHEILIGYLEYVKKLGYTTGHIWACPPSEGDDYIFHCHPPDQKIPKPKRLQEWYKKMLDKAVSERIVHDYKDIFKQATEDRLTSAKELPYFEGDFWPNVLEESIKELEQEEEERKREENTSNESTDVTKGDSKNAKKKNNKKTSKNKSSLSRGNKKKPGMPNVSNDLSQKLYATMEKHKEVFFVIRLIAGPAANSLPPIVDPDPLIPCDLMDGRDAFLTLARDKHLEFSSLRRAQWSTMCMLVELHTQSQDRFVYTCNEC

PANC-1 = conditions: read-out: Antiproliferative activity EC50; cited from earlier work
MCF-7 = conditions: read-out: Antiproliferative activity EC50; cited from earlier work
MDA-PANC-28 = conditions: read-out: Antiproliferative activity EC50; cited from earlier work
[2] = target: T2, HAT domain (1195-1673) of human p300 (Homo sapiens, UniProt Q09472); assay: p300 HAT inhibition assay; type: biochemical; conditions: for inhibitory activity against p300 HAT (in words): initial screen at 10 μM; for inhibition at 10 µM: read-out: inhibition of p300 HAT at 10 μM
T2 sequence (Q09472 1195-1673): T1 sequence (Q09472 1195-1673)

PCAF = PCAF (Homo sapiens, UniProt Q92831); assay: PCAF HAT inhibition assay; type: biochemical
Chain of PCAF (Q92831 whole entry): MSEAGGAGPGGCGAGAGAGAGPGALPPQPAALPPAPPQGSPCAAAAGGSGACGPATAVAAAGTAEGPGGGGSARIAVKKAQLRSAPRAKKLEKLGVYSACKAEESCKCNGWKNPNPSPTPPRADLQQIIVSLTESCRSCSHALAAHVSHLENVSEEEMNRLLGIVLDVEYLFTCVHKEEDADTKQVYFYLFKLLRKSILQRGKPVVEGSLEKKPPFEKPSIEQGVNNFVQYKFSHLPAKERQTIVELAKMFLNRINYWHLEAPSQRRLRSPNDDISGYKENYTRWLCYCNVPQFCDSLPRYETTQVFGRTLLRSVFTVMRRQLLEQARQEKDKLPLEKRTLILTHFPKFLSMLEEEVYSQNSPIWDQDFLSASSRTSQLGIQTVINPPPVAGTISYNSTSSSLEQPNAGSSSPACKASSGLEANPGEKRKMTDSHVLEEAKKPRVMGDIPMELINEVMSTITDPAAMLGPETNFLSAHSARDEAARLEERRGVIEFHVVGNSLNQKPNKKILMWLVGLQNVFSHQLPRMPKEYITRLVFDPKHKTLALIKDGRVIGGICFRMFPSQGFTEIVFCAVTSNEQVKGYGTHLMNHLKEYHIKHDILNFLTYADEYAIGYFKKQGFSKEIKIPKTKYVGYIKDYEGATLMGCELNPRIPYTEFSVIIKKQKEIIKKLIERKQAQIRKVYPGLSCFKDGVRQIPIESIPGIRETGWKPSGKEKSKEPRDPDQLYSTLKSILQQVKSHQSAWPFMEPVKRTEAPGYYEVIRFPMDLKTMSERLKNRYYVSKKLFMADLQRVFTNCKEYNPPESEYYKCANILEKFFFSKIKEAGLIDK
Method in brief: (§1)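 Radiometric acetyltransfer assay. HAT enzyme (10 nM) was preincubated with test compound for 10 min at 25 °C in 50 mM phosphate buffer, pH 7.0, with 0.01% Brij-35. After 30 min at 25 °C, stopped with 6 N formic acid. Spotted on P81 paper, washed 3× in 50 mM NaHCO₃, scintillation counted.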

LSD1 [3] = target: T3, LSD1 (Homo sapiens, UniProt O60341); assay: LSD1 inhibition; type: biochemical
Myst3 = Myst3 (Homo sapiens, UniProt Q92794); assay: Myst3 HAT inhibition assay; type: biochemical
Chain of Myst3 (Q92794 whole entry): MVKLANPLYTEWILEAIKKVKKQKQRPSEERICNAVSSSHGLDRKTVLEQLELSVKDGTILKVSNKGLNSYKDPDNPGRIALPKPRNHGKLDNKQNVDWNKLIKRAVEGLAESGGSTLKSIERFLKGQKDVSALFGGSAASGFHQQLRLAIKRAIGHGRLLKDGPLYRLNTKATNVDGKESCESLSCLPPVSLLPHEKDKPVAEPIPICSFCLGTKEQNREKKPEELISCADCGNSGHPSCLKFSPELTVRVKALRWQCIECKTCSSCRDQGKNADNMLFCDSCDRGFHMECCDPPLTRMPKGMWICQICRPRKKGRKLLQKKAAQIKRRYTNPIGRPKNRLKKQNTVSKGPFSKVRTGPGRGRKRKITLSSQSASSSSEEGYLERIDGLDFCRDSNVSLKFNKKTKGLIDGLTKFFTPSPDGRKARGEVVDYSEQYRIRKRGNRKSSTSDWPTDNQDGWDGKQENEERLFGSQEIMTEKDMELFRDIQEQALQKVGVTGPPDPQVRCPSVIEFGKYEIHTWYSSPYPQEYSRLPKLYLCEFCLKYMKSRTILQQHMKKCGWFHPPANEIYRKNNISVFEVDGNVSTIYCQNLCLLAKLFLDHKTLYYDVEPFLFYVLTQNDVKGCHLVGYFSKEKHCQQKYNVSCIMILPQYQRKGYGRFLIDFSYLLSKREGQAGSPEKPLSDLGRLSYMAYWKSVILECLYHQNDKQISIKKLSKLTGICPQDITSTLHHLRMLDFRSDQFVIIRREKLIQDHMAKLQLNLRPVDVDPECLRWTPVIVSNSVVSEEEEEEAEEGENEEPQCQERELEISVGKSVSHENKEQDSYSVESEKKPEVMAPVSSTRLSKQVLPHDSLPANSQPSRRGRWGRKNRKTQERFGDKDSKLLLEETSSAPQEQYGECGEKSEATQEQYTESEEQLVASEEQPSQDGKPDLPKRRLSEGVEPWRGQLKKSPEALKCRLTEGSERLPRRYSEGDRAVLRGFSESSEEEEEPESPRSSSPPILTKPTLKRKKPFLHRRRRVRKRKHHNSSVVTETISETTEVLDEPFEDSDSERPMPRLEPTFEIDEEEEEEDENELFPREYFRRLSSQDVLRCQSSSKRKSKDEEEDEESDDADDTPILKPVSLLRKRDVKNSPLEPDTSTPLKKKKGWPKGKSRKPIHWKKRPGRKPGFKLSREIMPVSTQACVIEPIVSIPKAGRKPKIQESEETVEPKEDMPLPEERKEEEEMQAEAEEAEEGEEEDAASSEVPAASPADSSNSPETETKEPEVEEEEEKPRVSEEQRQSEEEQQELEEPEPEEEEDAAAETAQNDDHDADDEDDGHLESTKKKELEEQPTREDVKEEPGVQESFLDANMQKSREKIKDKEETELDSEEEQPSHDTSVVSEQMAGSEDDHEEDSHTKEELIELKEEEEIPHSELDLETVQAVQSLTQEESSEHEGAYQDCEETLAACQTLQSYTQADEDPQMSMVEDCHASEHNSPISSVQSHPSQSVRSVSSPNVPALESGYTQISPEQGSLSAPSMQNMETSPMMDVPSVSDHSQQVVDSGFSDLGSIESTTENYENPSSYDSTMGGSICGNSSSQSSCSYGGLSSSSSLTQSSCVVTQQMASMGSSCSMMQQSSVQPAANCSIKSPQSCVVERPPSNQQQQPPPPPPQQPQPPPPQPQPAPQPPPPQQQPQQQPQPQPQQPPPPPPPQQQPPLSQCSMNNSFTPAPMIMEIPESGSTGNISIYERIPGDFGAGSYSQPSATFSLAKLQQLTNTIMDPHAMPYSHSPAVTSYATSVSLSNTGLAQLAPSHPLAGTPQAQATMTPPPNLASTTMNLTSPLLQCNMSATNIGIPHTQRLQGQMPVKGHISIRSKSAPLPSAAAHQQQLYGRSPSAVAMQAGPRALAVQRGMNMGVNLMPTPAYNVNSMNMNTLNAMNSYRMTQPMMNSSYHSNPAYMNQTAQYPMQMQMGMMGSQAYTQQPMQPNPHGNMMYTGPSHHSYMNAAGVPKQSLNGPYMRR
Method in brief: as §1

Kasumi-1 leukemia cells = assay: Western blot of cellular histone H3 lysine acetylation; type: cell-based, human; conditions: Kasumi-1 cells, 12h, 5 and 10 μM
Method in brief: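 Kasumi-1 cells (10⁶ per well) were exposed to test compound at various concentrations for 12 h. Total histones were extracted with a kit, and 2 μg protein was resolved by SDS-PAGE and transferred to PVDF. Blots were probed with antibodies to H3K9Ac, H3K18Ac, H3K27Ac and total H3, then an anti-rabbit IgG secondary.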

LSD1 [4] = target: T3, LSD1; conditions: read-out: IC50 against LSD1; cited from earlier work

For `CNC(=O)Nc1ccc2c(c1)CC[C@@]21OC(=O)N(CC(=O)N(Cc2ccc(F)cc2)[C@@H](C)C(F)(F)F)C1=O` [Compound A-485], the “effect on p300 HAT-histone H4 binding (in words)” value (shortened to “effect”) [1] is listed as “not significantly inhibited; also recorded: did not affect the p300 HAT-histone H4 interaction”, the EC50 (PANC-1) is listed as > 30 µM and the EC50 (MCF-7) is listed as > 30 µM. The EC50 (MDA-PANC-28) was > 30 µM.

For `CC(=O)NCCOc1cnc(-c2ccc(Br)cc2)c(-c2ccc(Br)cc2)n1` [Compound 10, N-(2-((5,6-bis(4-bromophenyl)pyrazin-2-yl)oxy)ethyl)acetamide hydrochloride], the “inhibitory activity against p300 HAT (in words)” value (“inhibitory activity” for short) [2] was “inactive”.

In the case of `c1cc(-c2ccc(-c3ncc(OCC4CCNCC4)nc3-c3ccc(-c4ccoc4)cc3)cc2)co1` [Compound 29, 2,3-bis(4-(Furan-3-yl)phenyl)-5-(piperidin-4-ylmethoxy)pyrazine hydrochloride], the “inhibition of PCAF activity at 100 μM (in words)” value (PCAF) is reported as “did not significantly inhibit”, the “inhibition of LSD1 activity at 100 μM (in words)” value (LSD1 [3]) is reported as “did not significantly inhibit” and the “mode of inhibition against cofactor Ac-CoA” value ([2]; IC50 versus Ac-CoA 1 - 50 μM) is reported as “likely non-competitive against the enzyme cofactor Ac-CoA”. The “mode of inhibition against substrate histone” value ([2]; IC50 versus histone peptide 2 - 100 μM) was “competitive against the substrate histone”, the “more activity against p300 HAT than initial lead compound 3” value ([2]; relative to compound 3) was > 4 × and the “effect” value [1] was “can dose-dependently disrupt the binding”. For the same compound, the “inhibition of Myst3 activity at 100 μM (in words)” value (Myst3) was “did not significantly inhibit”, the “acetylation of H3K9 in cells” value (Kasumi-1 leukemia cells) was “almost depleted” and the “acetylation of H3K18 in cells” value (Kasumi-1 leukemia cells) was “significantly inhibited”. The “acetylation of H3K27 in cells” value (Kasumi-1 leukemia cells) was “almost depleted”.

For `c1ccc(-c2cc(OCC3CCNCC3)cnc2-c2ccccc2)cc1` [Compound 1, 5,6-diphenyl-3-(piperidin-4-ylmethoxy)pyridine], the IC50 (LSD1 [4]) is given as > 100 µM.

For `NCc1ccc(-c2ncc(OCC3CCNCC3)nc2-c2ccc(CN)cc2)cc1` [Compound 27, ((5-(Piperidin-4-ylmethoxy)pyrazine-2,3-diyl)bis(4,1-phenylene))dimethanamine Hydrochloride], the “activity enhancement against p300 HAT compared to compound 3” value ([2]; relative to compound 3) was ~ 2 fold, the “acetylation of H3K9 in cells” value (Kasumi-1 leukemia cells) was “dose-dependently inhibit” and the “acetylation of H3K18 in cells” value (Kasumi-1 leukemia cells) was “not significantly affected”. For the same compound, the “acetylation of H3K27 in cells” value (Kasumi-1 leukemia cells) was “dose-dependently inhibit”.

For `Cc1ccc(-c2ncc(OCC3CCNCC3)cc2-c2ccc(CO)cc2)cc1` [Compound 2], the IC50 (LSD1 [4]) is given as > 100 µM.

In the case of `Brc1ccc(-c2ncc(OCC3CCNCC3)nc2-c2ccc(Br)cc2)cc1` [Compound 3], the “effect” value [1] is given as “can dose-dependently disrupt the binding” and the IC50 (LSD1 [4]) is given as 52.4 µM.

For `c1ccc(-c2ccc(-c3ncc(OCC4CCNCC4)nc3-c3ccc(-c4ccccn4)cc3)cc2)nc1` [Compound 30, 5-(Piperidin-4-ylmethoxy)-2,3-bis(4-(pyridin-2-yl)phenyl)pyrazine hydrochloride], the inhibition at 10 µM [2] was 37 to 39%.

With `N#Cc1ccc(-c2nc(OCC3CCNCC3)cnc2-c2ccc(Br)cc2)cc1` [Compound 22] the “inhibitory activity” value [2] was “failed to improve the inhibitory activity”.

For `NCCCOc1cnc(-c2ccc(Br)cc2)c(-c2ccc(Br)cc2)n1` [Compound 6, 3-((5,6-bis(4-bromophenyl)pyrazin-2-yl)oxy)propan-1-amine hydrochloride], the “effect” value [1] was “not significantly inhibited”, the “disruption of p300 HAT-histone H4 binding at 100 μM (in words)” value ([1]; 100 μM) was “did not significantly disrupt the binding” and the “acetylation of H3K9 in cells” value (Kasumi-1 leukemia cells) was “did not significantly reduce”. For the same compound, the “acetylation of H3K18 in cells” value (Kasumi-1 leukemia cells) was “did not significantly reduce” and the “acetylation of H3K27 in cells” value (Kasumi-1 leukemia cells) was “did not significantly reduce”.

Compound `c1cc(-c2ccc(-c3ncc(OCC4CCNCC4)nc3-c3ccc(-c4ccncc4)cc3)cc2)ccn1` [Compound 31, 5-(Piperidin-4-ylmethoxy)-2,3-bis(4-(pyridin-4-yl)phenyl)pyrazine hydrochloride] has an inhibition at 10 µM [2] of 37 to 39%.

For `CNCCOc1cnc(-c2ccc(Br)cc2)c(-c2ccc(Br)cc2)n1` [Compound 9, 2-((5,6-bis(4-bromophenyl)pyrazin-2-yl)oxy)-N-methylethan-1-amine hydrochloride], the “inhibitory activity” value [2] was “weak inhibitors”.

For `N#Cc1ccc(-c2ncc(OCC3CCNCC3)nc2-c2ccc(Br)cc2)cc1` [Compound 23], the “inhibitory activity” value [2] was “failed to improve the inhibitory activity”.

In the case of `NCCOc1cnc(-c2ccc(Br)cc2)c(-c2ccc(Br)cc2)n1` [Compound 8, 2-((5,6-bis(4-bromophenyl)pyrazin-2-yl)oxy)ethan-1-amine hydrochloride], the “inhibitory activity” value [2] is reported as “weak inhibitors”.
